{"source": "paper PMC2217063", "about": "(The Journal of General Physiology, 1997)", "key": {"Na,K-ATPase [1]": {"target": "T1, Na,K-ATPase (Canis lupus familiaris, UniProt P50997)", "assay_type": "biochemical, dog"}, "Na,K-ATPase [2]": {"tested_on": "Na,K-ATPase", "conditions": "0°C, different method; ref Klodos and Nørby, 1987; cited from earlier work"}, "Na,K-ATPase [3]": {"target": "T1, Na,K-ATPase", "test": "K- and ADP-chases of the phosphointermediate", "assay_type": "biochemical, dog", "conditions": "for ratio of interconversion rate constants, k12/k21: twin 2-pool model"}, "Na,K-ATPase [4]": {"target": "T1, Na,K-ATPase", "test": "Na-ATPase activity and rate constant of blank chase at 4, 17 and 27°C", "assay_type": "biochemical, dog", "conditions": "both Na-ATPase activity and rate constant of blank chase", "in_short": "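Na-ATPase measured without K+ in imidazole MOPS with Na3EGTA and NaNO3 at 40 or 400 mM, started with ATP, 4 mM final. Rate constant taken from the blank chase: decay of [γ-32P]phosphoenzyme after labelling stops, with a chase lacking ADP and K+. Both run at 4, 17 and 27°C.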"}, "Na,K-ATPase [5]": {"target": "T1, Na,K-ATPase", "test": "Na,K-ATPase activity at 37°C with different anions", "assay_type": "biochemical, dog", "conditions": "400 mM vs 40 mM", "in_short": "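Enzyme purified from outer-medulla microsomes. […] Salts: 40 mM Na+/8 mM K+/3.5 mM Mg2+ or 400 mM Na+/80 mM K+/10 mM Mg2+. Preincubated 20 min at 37°C; started with ATP, 4 mM final.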"}, "[6]": {"conditions": "500 mM Na^+, no replacement cation, nitrate, 4°C, enzyme prep. A"}, "[7]": {"conditions": "45 mM Na^+, replacement cation to a sum of 500 mM, nitrate, 4°C, prep. A"}, "[8]": {"conditions": "200 mM Na^+, replacement cation to a sum of 500 mM, nitrate, 4°C, prep. B"}}, "note": "Where “and” joins values, the source holds several entries; their conditions need not be identical. Identical values can stand only once. Like-named read-outs stand apart in the source and are kept apart here."}
{"smiles": "Nc1ncnc2c1ncn2[C@@H]1O[C@H](COP(=O)(O)OP(=O)(O)OP(=O)(O)O)[C@@H](O)[C@H]1O", "note": "[ATP, reference compound]", "values": [{"measurement": "k(off), rate constant of dissociation of ATP from ATP·E1", "setting": "Na,K-ATPase [1]; [6]", "result": "1.1 ± 0.10 s⁻¹ and 1.3 ± 0.20 s⁻¹"}, {"measurement": "k off, rate constant of dissociation of ATP, range over all media of Table III", "setting": "Na,K-ATPase [1]; 45-500 mM Na^+, 4°C, no correlation with [Na^+]", "result": "0.7 to 1.9", "unit": "s⁻¹"}, {"measurement": "rate constant of dissociation of ATP", "setting": "Na,K-ATPase [2]", "result": "1.5 to 3.5", "unit": "s⁻¹"}]}
{"smiles": "N=C(N)NCCC[C@H](N)C(=O)O", "note": "[Arg^+, arginine^+]", "values": [{"measurement": "E1P (amount of K-resistant E1P)", "setting": "Na,K-ATPase [1]; [7]", "result": 97, "unit": "%"}, {"measurement": "E1P (amount of K-resistant E1P)", "setting": "Na,K-ATPase [1]; [8]", "result": 97, "unit": "%"}]}
{"smiles": "CCN(CC)CC", "note": "[Et3N^+, triethylamine]", "values": [{"measurement": "E1P (amount of K-resistant E1P)", "setting": "Na,K-ATPase [1]; [7]", "result": 68, "unit": "%"}, {"measurement": "E1P (amount of K-resistant E1P)", "setting": "Na,K-ATPase [1]; [8]", "result": 56, "unit": "%"}]}
{"smiles": "CNC[C@H](O)[C@@H](O)[C@H](O)[C@H](O)CO", "note": "[NMG^+, N-methylglucamine]", "values": [{"measurement": "E1P (amount of K-resistant E1P)", "setting": "Na,K-ATPase [1]; 45 mM Na^+, replacement cation to a sum of 500 mM, nitrate, 4°C, prep. C", "result": 80, "unit": "%"}, {"measurement": "E1P (amount of K-resistant E1P)", "setting": "Na,K-ATPase [1]; 200 mM Na^+, replacement cation to a sum of 500 mM, nitrate, 4°C, prep. C", "result": 79, "unit": "%"}]}
{"smiles": "[Cl-].[Na+]", "note": "[NaCl]", "values": [{"measurement": "ratio of interconversion rate constants, k12/k21", "setting": "Na,K-ATPase [3]; 160 mM NaCl, 4°C", "result": "> 5"}, {"measurement": "ratio of interconversion rate constants, k12/k21", "setting": "Na,K-ATPase [3]; 600 mM NaCl, 4°C", "result": 0.25}]}
{"smiles": "O=[N+]([O-])[O-].[Na+]", "note": "[NaNO3]", "values": [{"measurement": "activation energy (ΔH) in 400 mM relative to 40 mM NaNO3", "setting": "Na,K-ATPase [4]", "result": 1.3, "unit": "fold"}, {"measurement": "effect on rate constant of dephosphorylation in a blank chase", "setting": "Na,K-ATPase [3]; 4°C, concentration increased from 40 to 400 mM", "result": "inhibited dephosphorylation"}]}
{"smiles": "[Na+]", "note": "[Na^+]", "values": [{"measurement": "K(internal) = [ADP·E1P]/[ATP·E1]", "setting": "Na,K-ATPase [1]; 45 mM Na^+", "result": "~2"}, {"measurement": "K int in 45 mM Na^+ relative to 200 mM Na^+ in each medium", "setting": "Na,K-ATPase [1]; 45 mM vs 200 mM Na^+", "result": "2.1–2.5 fold"}, {"measurement": "K int = [ADP·E1P]/[ATP·E1]", "setting": "Na,K-ATPase [1]; 200 mM Na^+", "result": "0.5–1.4"}, {"measurement": "K int = [ADP·E1P]/[ATP·E1]", "setting": "Na,K-ATPase [1]; 500 mM Na^+", "result": "0.1–0.3"}, {"measurement": "K(internal) = [ADP·E1P]/[ATP·E1]", "setting": "Na,K-ATPase [1]; 500 mM Na^+", "result": "~0.2"}, {"measurement": "E1P (amount of K-resistant E1P)", "setting": "Na,K-ATPase [1]; [6]", "result": 95, "unit": "%"}, {"measurement": "effect on interconversion rate constants", "setting": "Na,K-ATPase [3]; 240 mM NaNO3 vs 30 mM NaNO3 plus 210 mM TrisNO3, 4°C", "result": "not affected significantly"}]}
{"smiles": "CC(=O)O", "note": "[acetate]", "values": [{"measurement": "effect on Na,K-ATPase activity of increasing the salt concentration to 400 mM", "setting": "Na,K-ATPase [5]", "result": "no effect"}]}
{"smiles": "Cl", "note": "[chloride]", "values": [{"measurement": "effect on Na,K-ATPase activity of increasing the salt concentration to 400 mM", "setting": "Na,K-ATPase [5]", "result": "no effect"}]}
{"smiles": "O=[N+]([O-])O", "note": "[nitrate]", "values": [{"measurement": "amount of E1P in nitrate relative to acetate", "setting": "Na,K-ATPase [3]; 30 mM Na^+, 250 mM Lys^+", "result": "sevenfold larger"}, {"measurement": "initial amount of E1P", "setting": "Na,K-ATPase [3]; 280 mM anion, 30 mM Na^+, 250 mM lysine^+, 4°C, 2-pool model", "result": 36, "unit": "%"}]}
